Calls of active or inactive are those of the source.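 The calls were made as follows, unless noted: active = viability at or below 30% in both replicate assays; inconclusive = viability at or below 30% in just one of the two assays; inactive = the rest.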
Experiments:
[1] = Her2 expression decrease, cell viability multiplex – SKBR3 breast tumor cells, AlphaScreen, ATP viability, primary screen (AID 461;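 active = Her2 level under about 52% in both replicate screens, with viability over 70% of control, limit read from the data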;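 as to Her2 level: lower value means less Her2 protein in the cells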;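 as to viability: percent of carrier control wells set as 100% viability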); conditions: SKBR3 Her2 protein level, 18-24 h, measured here: SKBR3 viability, ATP luminescence, at 10 µM
[2] = biological target: Receptor tyrosine-protein kinase erbB-2 (Homo sapiens) (UniProt P04626); experiment: as above; conditions: 18-24 h, at 10 µM, stronger effect = lower value
[3] = reduced viability of SK-BR-3 breast cancer cells – cell-based, 24 h, human, pilot screen (AID 572;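 active = viability at or below 10% of carrier control in both of two separate runs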;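 also: compound exposure lasted between 18 and 24 h rather than exactly 24 h; 100% = carrier-treated control wells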); conditions: SK-BR-3 viability, CellTiter-Glo luminescence, at 10 µM, stronger effect = lower value
[4] = HUVEC growth inhibition – cell-based, human, primary screen (AID 575); conditions: HUVEC proliferation, CellTiter-Glo luminescence, 72 h; at 10 µM; stronger effect = lower value;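 also: 100% = median of untreated cell wells with 0.1% DMSO on each plate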
How it was run: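 System: primary human umbilical vein endothelial cells; Quantity: 1250 endothelial cells in each well; Buffer or medium: supplemented EBM, 2% fetal bovine serum; Doses: one dose, 10 µM final, 0.1% DMSO; Incubation: 72 h compound incubation; Technique: ATP-based CellTiter-Glo luminescent read; Evaluation: percent of median DMSO-control luminescence; Controls: vehicle and MePR control wells.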

[5] = H69AR cell proliferation blockers – human, duplicate replicates, primary screen (AID 580;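 active = viability at or under a set limit in both replicates, limit being median viability minus 3 SD, cut at about 48% in these data, passing the limit was not always enough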;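 also: 100% = mean luminescence of untreated wells and 0% = no signal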); conditions: H69AR lung tumor cells viability, ATP luminescence, 72 h; at 10 µM; stronger effect = lower value
[6] = MRP1 drug-resistance reversers in H69AR cells – cell-based, doxorubicin co-treatment, pilot screen (AID 601;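 active = viability loss from added drug above about 55%, and viability with drug at most 40%, in both replicates, limit read from the data, passing the limit was not always enough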); conditions: CellTiter-Glo, 72 h, at 10 µM; for differential viability (reversal): stronger effect = higher value
[7] = yeast transport mutant growth inhibition pilot in 384-well plates, post-Golgi transport modulator project (AID 636; in the data active = inhibition above about 31%); conditions: absorbance 615 nm, about 18 h, stronger effect = higher value
[8] = growth suppression of yeast trafficking mutant, preliminary HTS, modulators of trafficking downstream of Golgi apparatus project, 1536-format plate, OD 615 nm (AID 637; in the data active = inhibition above about 30%); conditions: yeast transport mutant growth, absorbance 615 nm, 18 h; stronger effect = higher value
[9] = H69AR cells + 2 uM doxorubicin, measured here: viability with 2 uM doxorubicin, stronger effect = lower value
[10] = H69AR cells, compound alone cytotoxicity

Sequence of Receptor tyrosine-protein kinase erbB-2 (Homo sapiens) (P04626 whole entry, looked up): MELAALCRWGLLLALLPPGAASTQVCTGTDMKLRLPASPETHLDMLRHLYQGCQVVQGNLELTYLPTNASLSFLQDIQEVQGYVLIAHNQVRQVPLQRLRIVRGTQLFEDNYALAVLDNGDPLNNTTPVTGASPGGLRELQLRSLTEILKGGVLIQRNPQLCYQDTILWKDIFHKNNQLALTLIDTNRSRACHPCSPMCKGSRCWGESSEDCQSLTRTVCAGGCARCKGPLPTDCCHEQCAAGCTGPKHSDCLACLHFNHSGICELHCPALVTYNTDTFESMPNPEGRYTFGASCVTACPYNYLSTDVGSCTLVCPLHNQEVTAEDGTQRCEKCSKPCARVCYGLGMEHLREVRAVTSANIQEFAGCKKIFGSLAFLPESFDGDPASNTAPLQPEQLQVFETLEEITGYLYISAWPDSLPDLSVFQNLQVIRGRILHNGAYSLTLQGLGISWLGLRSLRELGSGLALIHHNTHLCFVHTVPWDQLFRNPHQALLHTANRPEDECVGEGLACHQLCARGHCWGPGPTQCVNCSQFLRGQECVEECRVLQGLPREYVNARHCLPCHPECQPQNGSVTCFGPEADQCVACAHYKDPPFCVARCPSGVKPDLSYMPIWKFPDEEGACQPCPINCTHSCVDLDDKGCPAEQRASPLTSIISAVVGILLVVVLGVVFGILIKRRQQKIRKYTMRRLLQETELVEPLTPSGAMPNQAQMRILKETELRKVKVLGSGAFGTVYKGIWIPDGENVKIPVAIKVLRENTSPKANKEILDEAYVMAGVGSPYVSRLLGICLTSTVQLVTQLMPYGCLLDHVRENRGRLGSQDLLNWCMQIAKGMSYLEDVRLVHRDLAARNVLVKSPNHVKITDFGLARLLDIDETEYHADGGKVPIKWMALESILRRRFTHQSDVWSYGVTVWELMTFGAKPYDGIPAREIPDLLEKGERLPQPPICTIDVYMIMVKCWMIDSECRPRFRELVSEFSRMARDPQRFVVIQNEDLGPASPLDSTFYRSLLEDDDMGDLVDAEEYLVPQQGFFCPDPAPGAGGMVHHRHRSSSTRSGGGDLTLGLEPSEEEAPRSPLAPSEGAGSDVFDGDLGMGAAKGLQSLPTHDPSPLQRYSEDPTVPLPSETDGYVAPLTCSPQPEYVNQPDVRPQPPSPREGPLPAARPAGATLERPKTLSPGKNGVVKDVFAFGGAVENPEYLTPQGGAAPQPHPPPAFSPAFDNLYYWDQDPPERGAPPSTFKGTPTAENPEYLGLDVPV

Row | Compound | viability [1] | Her2 level [2] | viability [3] | viability [4] | viability [5] | differential viability (reversal) ([6]; H69AR cells + 2 uM doxorubicin) | viability [6, 9] | viability [6, 10] | inhibition [7] | inhibition [8]
1 | CN(C)c1nc(Oc2ccc(=O)n(C)n2)nc(N2CCOCC2)n1 | 94% | 98.5% (inactive) | 94% (inactive) | 95.7% (inactive) | 92.9% (inactive) | 1.74% (inactive) | 91.2% | 92.9% | -4.93% (inactive) | 1.64% (inactive)
2 | O=C(COC(=O)c1ccc(S(=O)(=O)Nc2ccccc2)cc1)NCCN1C(=O)CSC1=O | 107% | 108% (inactive) | 107% (inactive) | 100% (inactive) | 95.3% (inactive) | 9.27% (inactive) | 86% | 95.3% | -5.07% (inactive) | -3.93% (inactive)
3 | c1ccc(CC2CCN(c3nc4ccccc4n4nnnc34)CC2)cc1 | 84% | 86% (inactive) | 84% (inactive) | 88.6% (inactive) | 81.5% (inactive) | 8.36% (inactive) | 73.2% | 81.5% | 0% (inactive) | 1.5% (inactive)
4 | COc1ccc(Nc2nc(OC)nc(N3CCN(c4ccc(OC)cc4)CC3)n2)cc1 | 123% | 98% (inactive) | 123% (inactive) | 66.7% (inactive) | 71.3% (inactive) | -5.71% (inactive) | 77% | 71.3% | -6.27% (inactive) | -3.06% (inactive)
5 | Nn1c(CSc2nc3ccccc3o2)nnc1CSc1nc2ccccc2o1 | 86% | 94.5% (inactive) | 86% (inactive) | 115% (inactive) | 103% (inactive) | 24.1% (inactive) | 78.6% | 103% | -4.4% (inactive) | -1.8% (inactive)
6 | CC1=CC=CC2=NC(=O)CC(C)(C(=O)N(CC(=O)NC(C)C)C3CCCC3)N12 (stereo not given) | 101% | 100% (inactive) | 101% (inactive) | 96.5% (inactive) | 94% (inactive) | -6.48% (inactive) | 100% | 94% | -4% (inactive) | 0.16% (inactive)
7 | Cc1csc(SCC(=O)NC(=O)NCc2ccccc2)n1 | 108% | 90.5% (inactive) | 108% (inactive) | 103% (inactive) | 95.2% (inactive) | -0.125% (inactive) | 95.3% | 95.2% | -6.67% (inactive) | 2.3% (inactive)
8 | CCCCC(=O)NCCNc1nc2c(c(=O)n(C)c(=O)n2C)n1Cc1ccccc1 | 116% | 83% (inactive) | 116% (inactive) | 99.3% (inactive) | 94.6% (inactive) | -4.03% (inactive) | 98.7% | 94.6% | -5.68% (inactive) | 2.06% (inactive)
9 | COc1cc(C(=O)Nc2cc(Cl)ccc2C)c(-n2cnnn2)cc1OC | 102% | 98% (inactive) | 102% (inactive) | 92.6% (inactive) | 94.9% (inactive) | 4.13% (inactive) | 90.8% | 94.9% | -8% (inactive) | 2.95% (inactive)
10 | COc1ccc(-c2nnc3sc(-c4c(OC)cccc4OC)nn23)cc1 | 105% | 93.5% (inactive) | 105% (inactive) | 62.6% (inactive) | 75.9% (inactive) | -7.34% (inactive) | 83.2% | 75.9% | -5.13% (inactive) | -7.58% (inactive)
11 | CCCS(=O)(=O)NCCc1cc2cc(C)c(C)cc2[nH]c1=O | 106% | 90% (inactive) | 106% (inactive) | 101% (inactive) | 96.3% (inactive) | 8.55% (inactive) | 87.7% | 96.3% | -8.22% (inactive) | -0.63% (inactive)
12 | CCOC(=O)Nc1ccc2c(CN3C(=O)NC4(CCCC4)C3=O)cc(=O)oc2c1 | 89.5% | 92.5% (inactive) | 89.5% (inactive) | 89.2% (inactive) | 88.3% (inactive) | -1.09% (inactive) | 89.4% | 88.3% | -6.58% (inactive) | -0.16% (inactive)
13 | O=C(Cn1nnc(-c2ccncc2)n1)Nc1ccc2c(c1)CCC2 | 112% | 93.5% (inactive) | 112% (inactive) | 107% (inactive) | 110% (inactive) | 13.3% (inactive) | 96.4% | 110% | -6.45% (inactive) | 2.38% (inactive)
14 | Cc1nnc(C)n1/N=C/c1cccc(Oc2ccccc2)c1 | 100% | 78.5% (inactive) | 100% (inactive) | 98% (inactive) | 87.4% (inactive) | 4.77% (inactive) | 82.6% | 87.4% | -1.97% (inactive) | 0.16% (inactive)
15 | Cc1[nH]c(=O)[nH]c(=O)c1S(=O)(=O)N(C)Cc1ccccc1 | 108% | 106% (inactive) | 108% (inactive) | 96.2% (inactive) | 105% (inactive) | 12.3% (inactive) | 92.5% | 105% | -0.66% (inactive) | -4.6% (inactive)
16 | COCCN1Cc2cccc(C(=O)Nc3cccnc3)c2C1=O | 106% | 81% (inactive) | 106% (inactive) | 102% (inactive) | 93.5% (inactive) | -4.91% (inactive) | 98.4% | 93.5% | -6.71% (inactive) | 1.9% (inactive)
17 | COc1ccc(CCn2c(-c3ccco3)nc3nc4ccccc4nc32)cc1 | 108% | 110% (inactive) | 108% (inactive) | 62.8% (inactive) | 25.6% (active) | -29.9% (inactive) | 55.4% | 25.6% | -1.62% (inactive) | 1.31% (inactive)
18 | CCN1C(=O)CC(C(=O)Nc2ccc(F)cc2)SC1=Nc1ccc2c(c1)OCO2 (stereo not given) | 136% | 97% (inactive) | 136% (inactive) | 79.7% (inactive) | 86.4% (inactive) | 6.02% (inactive) | 80.4% | 86.4% | -2.53% (inactive) | -1.61% (inactive)
19 | N#CCc1c(C#N)c(N)nc(N2CCN(S(=O)(=O)c3ccccc3)CC2)c1C#N | 74% | 75.5% (inactive) | 74% (inactive) | 59% (inactive) | 77.6% (inactive) | -13.6% (inactive) | 91.2% | 77.6% | -4.46% (inactive) | 0.16% (inactive)
20 | CCOC(=O)C1(C)NC(c2ccc(OC)c(OC)c2)C2C(=O)N(CC)C(=O)C21 (stereo not given) | 96.5% | 106% (inactive) | 96.5% (inactive) | 89.2% (inactive) | 101% (inactive) | 7.14% (inactive) | 93.8% | 101% | -0.41% (inactive) | -1.27% (inactive)
21 | COc1ccc(S(=O)(=O)N(C)CC(=O)N2CCCCC2)cc1Cl | 80% | 106% (inactive) | 80% (inactive) | 96.6% (inactive) | 93.5% (inactive) | 6.07% (inactive) | 87.4% | 93.5% | -5.41% (inactive) | 1.8% (inactive)
22 | Cc1ccnc(NC(=O)CCC(=O)N(CC(=O)NC(C)(C)C)C2CCCC2)c1 | 108% | 99.5% (inactive) | 108% (inactive) | 92.7% (inactive) | 93.2% (inactive) | 0.62% (inactive) | 92.6% | 93.2% | -4.94% (inactive) | 5.56% (inactive)
23 | CCOC(=O)CCCn1nc(C)n2c(cc3sccc32)c1=O | 87.5% | 94.5% (inactive) | 87.5% (inactive) | 91.8% (inactive) | 102% (inactive) | 20.7% (inactive) | 81% | 102% | -5.07% (inactive) | -3.77% (inactive)
24 | CC(C)C1Cc2c(C#N)c(N)sc(=S)c2CO1 (stereo not given) | 85% | 108% (inactive) | 85% (inactive) | 64.2% (inactive) | 93.9% (inactive) | -2.34% (inactive) | 96.2% | 93.9% | -4.03% (inactive) | -2.13% (inactive)
25 | CCOC(=O)N1CCC2(CC1)CC(=O)c1c(ccc3oc(C(=O)O)c(C)c13)O2 | 118% | 96% (inactive) | 118% (inactive) | 111% (inactive) | 92.3% (inactive) | 3.56% (inactive) | 88.7% | 92.3% | -0.79% (inactive) | -4.55% (inactive)
26 | COc1ccc(C(N)=O)cc1N | 77.5% | 116% (inactive) | 77.5% (inactive) | 105% (inactive) | 94.6% (inactive) | -1.72% (inactive) | 96.3% | 94.6% | 4.81% (inactive) | 18% (inactive)
27 | CSc1ccc(Cn2nnc(C(=O)NCc3ccccc3)c2N)cc1 | 96.5% | 91.5% (inactive) | 96.5% (inactive) | 76.4% (inactive) | 103% (inactive) | 0.465% (inactive) | 103% | 103% | -1.87% (inactive) | 0.16% (inactive)
28 | COc1ccc2c(c1OC)C(=O)OC2Nn1cncn1 (stereo not given) | 95.5% | 96.5% (inactive) | 95.5% (inactive) | 109% (inactive) | 103% (inactive) | 3.5% (inactive) | 99.3% | 103% | -4.08% (inactive) | 0.33% (inactive)

— PubChem BioAssay
